Key:
Type in all cases: functional
[1] = tested on: Pseudomonas aeruginosa; assay: Antimicrobial activity against Pseudomonas aeruginosa clinical isolate after 18 to 22 hrs by broth microdilution method in presence of beta-lactamase inhibitor BLI-489
In short: (§1)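 CLSI broth microdilution in Mueller-Hinton II broth. Serial dilutions of piperacillin were tested with BLI-489 held at a constant 4 μg/ml. Inoculum was 10^5 CFU/ml. Plates were incubated 18 to 22 h at 35°C in ambient air. MIC was the lowest concentration giving complete growth inhibition by unaided eye.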

[2] = tested on: Staphylococcus aureus; assay: Antimicrobial activity against methicillin-resistant Staphylococcus aureus clinical isolate after 18 to 22 hrs by broth microdilution method in presence of beta-lactamase inhibitor Tazobactam
In short: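 CLSI broth microdilution in Mueller-Hinton II broth. Antibiotic in serial dilution with the β-lactamase inhibitor held at a constant 4 μg/ml. Inoculum 10^5 CFU/ml. Incubated 18 to 22 h at 35°C in ambient air.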

[3] = tested on: Enterococcus faecium; assay: Antimicrobial activity against Enterococcus faecium clinical isolate after 18 to 22 hrs by broth microdilution method in presence of beta-lactamase inhibitor Tazobactam
In short: (§2)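 Piperacillin-tazobactam was tested by CLSI broth microdilution in Mueller-Hinton II broth against clinical isolates. Inoculum was 10^5 CFU/ml, with 18 to 22 h incubation at 35°C in ambient air. MIC was read as the lowest concentration completely inhibiting visible growth.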

[4] = tested on: Streptococcus pneumoniae; assay: Antimicrobial activity against penicillin-intermediate Streptococcus pneumoniae clinical isolate after 18 to 22 hrs by broth microdilution method in presence of beta-lactamase inhibitor Tazobactam
In short: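 Broth microdilution per CLSI in Mueller-Hinton II broth supplemented with 5% lysed horse blood, using serial dilutions of piperacillin-tazobactam. Inoculum was 10^5 CFU/ml. Incubation was 18 to 22 h at 35°C in ambient air. MIC was the lowest concentration with no growth visible to the unaided eye.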

[5] = tested on: Bacteroides thetaiotaomicron; assay: Antimicrobial activity against Bacteroides thetaiotaomicron clinical isolate after 18 to 22 hrs by broth microdilution method in presence of beta-lactamase inhibitor BLI-489
[6] = tested on: Clostridium perfringens; assay: Antimicrobial activity against Clostridium perfringens clinical isolate after 18 to 22 hrs by broth microdilution method
[7] = tested on: Parvimonas micra; assay: Antimicrobial activity against Peptostreptococcus micros clinical isolate after 18 to 22 hrs by broth microdilution method
[8] = tested on: Enterococcus casseliflavus; assay: Antimicrobial activity against Enterococcus casseliflavus clinical isolate after 18 to 22 hrs by broth microdilution method in presence of beta-lactamase inhibitor BLI-489
In short: (§3)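 CLSI broth microdilution in Mueller-Hinton II broth. Piperacillin serial dilutions were combined with BLI-489 held constant at 4 μg/ml. Inoculum was 10^5 CFU/ml. Plates were incubated 18 to 22 h at 35°C in ambient air. MIC was the lowest concentration completely inhibiting growth seen by the unaided eye. Piperacillin-tazobactam interpretive criteria were applied.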

[9] = tested on: Enterococcus hirae; assay: Antimicrobial activity against Enterococcus hirae clinical isolate after 18 to 22 hrs by broth microdilution method in presence of beta-lactamase inhibitor BLI-489; in short: as §1
[10] = tested on: Enterobacter cloacae; assay: Antimicrobial activity against Enterobacter cloacae clinical isolate after 18 to 22 hrs by broth microdilution method in presence of beta-lactamase inhibitor Tazobactam
In short: (§4)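 Piperacillin-tazobactam was tested on recent clinical isolates by CLSI broth microdilution in Mueller-Hinton II broth, with tazobactam at constant 4 μg/ml. Wells held 10^5 CFU/ml and were incubated 18 to 22 h at 35°C in ambient air. MIC was the lowest concentration with no growth visible to the unaided eye.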

[11] = tested on: Escherichia coli; assay: Antimicrobial activity against class A extended spectrum beta-lactamase- and class D OXA- producing Escherichia coli clinical isolate after 18 to 22 hrs by broth microdilution method in presence of beta-lactamase inhibitor Tazobactam
[12] = tested on: Escherichia coli; assay: Antimicrobial activity against class A extended spectrum beta-lactamase- producing Escherichia coli clinical isolate after 18 to 22 hrs by broth microdilution method in presence of beta-lactamase inhibitor Tazobactam
In short: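 CLSI broth microdilution of piperacillin-tazobactam in Mueller-Hinton II broth with serial dilutions. Inoculum was 10^5 CFU/ml. Incubation was 18 to 22 h at 35°C in ambient air. MIC was read as the lowest concentration giving complete inhibition of growth visible to the unaided eye.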

[13] = tested on: Citrobacter koseri; assay: Antimicrobial activity against Citrobacter koseri clinical isolate after 18 to 22 hrs by broth microdilution method in presence of beta-lactamase inhibitor Tazobactam; in short: as §4
[14] = tested on: Escherichia coli; assay: Antimicrobial activity against AmpC beta-lactamase-producing Escherichia coli clinical isolate after 18 to 22 hrs by broth microdilution method in presence of beta-lactamase inhibitor BLI-489; in short: as §3
[15] = tested on: Enterobacter cloacae; assay: Antimicrobial activity against AmpC beta-lactamase-producing Enterobacter cloacae clinical isolate after 18 to 22 hrs by broth microdilution method in presence of beta-lactamase inhibitor BLI-489; in short: as §3
[16] = tested on: Klebsiella oxytoca; assay: Antimicrobial activity against Klebsiella oxytoca clinical isolate after 18 to 22 hrs by broth microdilution method in presence of beta-lactamase inhibitor BLI-489; in short: as §1
[17] = tested on: Serratia marcescens; assay: Antimicrobial activity against Serratia marcescens clinical isolate after 18 to 22 hrs by broth microdilution method in presence of beta-lactamase inhibitor Tazobactam; in short: as §2
[18] = tested on: Serratia marcescens; assay: Antimicrobial activity against Serratia marcescens clinical isolate after 18 to 22 hrs by broth microdilution method in presence of beta-lactamase inhibitor BLI-489; in short: as §1
[19] = tested on: Morganella morganii; assay: Antimicrobial activity against Morganella morganii clinical isolate after 18 to 22 hrs by broth microdilution method in presence of beta-lactamase inhibitor Tazobactam; in short: as §2
[20] = tested on: Providencia rettgeri; assay: Antimicrobial activity against Providencia rettgeri clinical isolate after 18 to 22 hrs by broth microdilution method in presence of beta-lactamase inhibitor BLI-489; in short: as §1
[21] = tested on: Providencia stuartii; assay: Antimicrobial activity against Providencia stuartii clinical isolate after 18 to 22 hrs by broth microdilution method in presence of beta-lactamase inhibitor Tazobactam; in short: as §2
[22] = tested on: Acinetobacter calcoaceticus; assay: Antimicrobial activity against Acinetobacter calcoaceticus clinical isolate after 18 to 22 hrs by broth microdilution method in presence of beta-lactamase inhibitor BLI-489; in short: as §3
[23] = tested on: Acinetobacter haemolyticus; assay: Antimicrobial activity against Acinetobacter haemolyticus clinical isolate after 18 to 22 hrs by broth microdilution method in presence of beta-lactamase inhibitor Tazobactam; in short: as §4
[24] = tested on: Acinetobacter haemolyticus; assay: Antimicrobial activity against Acinetobacter haemolyticus clinical isolate after 18 to 22 hrs by broth microdilution method in presence of beta-lactamase inhibitor BLI-489; in short: as §3

CCN1CCN(C(=O)N[C@@H](C(=O)N[C@@H]2C(=O)N3[C@@H]2SC(C)(C)[C@@H]3C(=O)O)c2ccccc2)C(=O)C1=O [PIPERACILLIN]
2 µg/mL: MIC50 [8] | MIC50 [9] | MIC50 [10] | MIC90 [11] | MIC50 [13] | MIC50 [14] | MIC50 [15] | MIC50 [16] | MIC50 [17] | MIC50 [21]
64 µg/mL: MIC90 [1] | MIC50 [2] | MIC90 [17]
4 µg/mL: MIC90 [18] | MIC50 [24]
≤ 0.12 µg/mL: MIC50 [23]
16 µg/mL: MIC50 [5] | MIC90 [5] | MIC50 [12] | MIC90 [13] | MIC90 [14] | MIC90 [21] | MIC90 [24]
0.25 µg/mL: MIC90 [6] | MIC90 [7]
> 128 µg/mL: MIC90 [3] | MIC90 [10] | MIC50 [22] | MIC90 [22]
32 µg/mL: MIC50 [3] | MIC90 [12] | MIC90 [23]
1 µg/mL: MIC90 [4] | MIC50 [11] | MIC50 [18] | MIC90 [19] | MIC50 [20]
8 µg/mL: MIC50 [1] | MIC90 [8] | MIC90 [9] | MIC90 [15] | MIC90 [16] | MIC90 [20]
0.5 µg/mL: MIC50 [4] | MIC50 [19]
0.12 µg/mL: MIC50 [7]
0.06 µg/mL: MIC50 [6]
